Broadly, the MBC is the smallest concentration meeting the test's criterion for killing. Lower therefore signals more potent killing. One may read the MIC as the lowest concentration found to suppress growth. As usually defined, the IC50 is the concentration at which inhibition is half-maximal. Read a low IC50 as higher potency.

From ChEMBL document CHEMBL1154413, “In vitro activities of different inhibitors of bacterial transcription against Staphylococcus epidermidis biofilm” (Antimicrob Agents Chemother, 2007) come the findings set out here.

Assay [1] has as its system Staphylococcus epidermidis. The assay is described as follows: Inhibition of Staphylococcus epidermidis biofilm formation assessed as log 10 reduction of bacterial count in biofilm at 4 times MIC per well after 24 hrs. The assay is classed as functional. In a few lines: (§1)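 S. epidermidis RP62A biofilms grown 24 h at 37°C from 10^7 CFU/ml in MHB in polystyrene microtiter wells, rinsed, then exposed 24 h at 37°C without shaking to compound in MHB (1× to 16× MIC). Washed, lysed with DMSO, bacterial ATP read by luciferase/luciferin bioluminescence, converted to log10 CFU/well via calibration against plate counts; reduction versus unchallenged biofilm. Triplicate.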

Assay [2] relates to Staphylococcus epidermidis. The assay is described as follows: Ratio of MBC for Staphylococcus epidermidis to MIC for Staphylococcus epidermidis. The assay is classed as functional. In a few lines:
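MBC obtained by extending the CLSI MIC assay (MHB, 5 × 10^5 CFU/ml, 37°C, 24 h): well portions serially diluted, spotted on MHB agar, incubated 37°C, read at 24 h as lowest concentration giving 0.1% survival. Triplicate.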

For assay [3], the system named is Staphylococcus epidermidis. The assay is described as follows: Antimicrobial activity against Staphylococcus epidermidis. The assay is classed as functional. The essentials:
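S. epidermidis RP62A; broth microdilution per CLSI in Mueller-Hinton broth, inoculum 5 × 10^5 CFU/ml, 37°C for 24 h before reading. Triplicate.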

Assay [4] in a line: Inhibition of Staphylococcus epidermidis RNA polymerase mediated transcription. The essentials: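 Transcription measured on toluene-permeabilized S. epidermidis cells, endogenous DNA as template; [5-3H]UTP incorporation read out, concentration giving 50% inhibition calculated. Triplicate.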
The subject of assay [5] is Staphylococcus epidermidis. In words: Inhibition of Staphylococcus epidermidis biofilm formation assessed as reduction of >2 log 10 bacterial count in biofilm after 24 hrs. The assay is classed as functional, organism-based. The essentials: as §1
Assay [6] relates to Staphylococcus epidermidis. In words: Inhibition of Staphylococcus epidermidis biofilm formation assessed as log 10 reduction of bacterial count in biofilm at 0.025 ug/ml per well after 24 hrs. Type of assay: functional. In a few lines: as §1

≈ marks a conversion by molar mass, not a printed value. Calls of active or inactive are those of the source.

In the case of `O/N=C(\Nc1ccccc1)c1cccc(C(F)(F)F)c1`, in assay [1], the Activity is listed as 3. The Ratio in assay [2] worked out at 1. In addition, in assay [3], the MBC was determined as 100 µg/mL (≈ 357 µM) and 100 µg/mL (≈ 357 µM) was the least that counted as inhibitory (MIC). For the same compound, in assay [4], the IC50 worked out at 4.2 µg/mL (≈ 15 µM).

With `CNC(=O)[C@@H](C)[C@H]1C(=O)/C(=C(O)/C=C/C(C)=C/[C@@H](C)[C@H]2O[C@@]3(C)O[C@H](C=C[C@@]34CO4)[C@@H]2C)C(=O)N1[C@@H]1CC[C@H](O)[C@H](C)O1` [STREPTOLYDIGIN], the Ratio in assay [2] is 2. In assay [3], the MBC is 100 µg/mL (≈ 166 µM) and the MIC was 50 µg/mL (≈ 83.2 µM). In assay [4], this compound had an IC50 of 2.3 µg/mL (≈ 3.83 µM). In addition, the result in assay [5] was inactive.

With `CCOC(=O)c1c(NC(=O)Nc2ccccc2)sc2c1CCCCCC2`, the Ratio in assay [2] is greater than 18. In assay [3], this compound came in with an MBC greater than 100 µg/mL and a minimal inhibitory concentration (MIC) of 6.25 µg/mL (≈ 16.8 µM). This compound had an IC50 in assay [4] of 0.5 µg/mL (≈ 1.34 µM). The result in assay [5] was inactive.

Regarding `O/N=C(\Nc1cccc(Cl)c1)c1ccc(Cl)c(C(F)(F)F)c1`, the Activity in assay [1] amounted to 3. Besides, the Ratio in assay [2] came to 1. In assay [3], this compound displayed an MBC of 25 µg/mL (≈ 71.6 µM) and an MIC of 25 µg/mL (≈ 71.6 µM). Moreover, the concentration for half-maximal inhibition (IC50) in assay [4] stood at 2.3 µg/mL (≈ 6.59 µM).

With `CO[C@H]1/C=C/O[C@@]2(C)Oc3c(C)c(O)c4c(O)c(c(/C=N/N5CCN(C6CCCC6)CC5)c(O)c4c3C2=O)NC(=O)/C(C)=C\C=C\[C@H](C)[C@H](O)[C@@H](C)[C@@H](O)[C@@H](C)[C@H](OC(C)=O)[C@@H]1C` [RIFAPENTINE], in assay [6], the Activity is on record as 1.5. In addition, the Ratio in assay [2] is given as 2. In assay [3], this compound displayed a minimal bactericidal concentration (MBC) of 0.025 µg/mL (≈ 0.0285 µM) and an MIC of 0.012 µg/mL (≈ 0.0137 µM). Also, in assay [4], the IC50 is 0.08 µg/mL (≈ 0.0912 µM). In assay [5], the result was inactive.

On to `C=CCN1C(=O)/C(=C/c2ccc(-c3cccc(C(=O)O)c3)o2)SC1=S`, for which the Activity in assay [1] worked out at 1.8. Further, the Ratio in assay [2] is 2. In assay [3], this compound showed an MBC of 25 µg/mL (≈ 67.3 µM) and an MIC of 12.5 µg/mL (≈ 33.7 µM). The same compound had an IC50 in assay [4] of 2.5 µg/mL (≈ 6.73 µM). Also, in assay [5], the outcome was inactive.

For the compound `CO[C@H]1/C=C/O[C@@]2(C)Oc3c(C)c(O)c4c(O)c(c5c(nc6cc(C)ccn65)c4c3C2=O)NC(=O)/C(C)=C\C=C\[C@H](C)[C@H](O)[C@@H](C)[C@@H](O)[C@@H](C)[C@H](OC(C)=O)[C@@H]1C` [RIFAXIMIN], the Activity in assay [6] came to 1.5. In addition, the Ratio in assay [2] is listed as 2. In assay [3], this compound came in with an MBC of 0.025 µg/mL (≈ 0.0318 µM) and an MIC of 0.012 µg/mL (≈ 0.0153 µM). The same compound had an IC50 in assay [4] of 0.07 µg/mL (≈ 0.0891 µM). Besides, the result in assay [5] was inactive.

With `CC(=O)Nc1c2sscc-2n(C)c1=O` [THIOLUTIN], the Ratio in assay [2] is 2. Further, in assay [3], the MBC came out at 12.5 µg/mL (≈ 54.8 µM) and the minimum inhibitory concentration (MIC) was 6.25 µg/mL (≈ 27.4 µM). Besides, the IC50 in assay [4] is greater than 100 µg/mL. In addition, the result in assay [5] was inactive.

In the case of `CO[C@H]1/C=C/O[C@@]2(C)Oc3c(C)c(O)c4c(O)c(c(/C=N/N5CCN(C)CC5)c(O)c4c3C2=O)NC(=O)/C(C)=C\C=C\[C@H](C)[C@H](O)[C@@H](C)[C@@H](O)[C@@H](C)[C@H](OC(C)=O)[C@@H]1C` [RIFAMPIN], the Ratio in assay [2] was 1. Also, in assay [3], the MBC is 0.006 µg/mL (≈ 0.00729 µM) and the minimum inhibitory concentration (MIC) turned out to be 0.006 µg/mL (≈ 0.00729 µM). The compound further yielded an IC50 in assay [4] of 0.04 µg/mL (≈ 0.0486 µM). In assay [5], the outcome was inactive.

`CC(=O)Nc1c2sscc-2[nH]c1=O` [HOLOMYCIN]: the Ratio in assay [2] is recorded as 4. In addition, in assay [3], the MBC stood at 50 µg/mL (≈ 233 µM) and the MIC stood at 12.5 µg/mL (≈ 58.3 µM). In assay [4], the IC50 was greater than 100 µg/mL. Besides, the result in assay [5] was inactive.
